The source made the active and inactive calls. No cut-off for these calls is given here.
Experiments:
[1] = Stability in mouse plasma; assay type: ADME, cell-free
[2] = AUC in mouse at 10 mg/kg, po; assay type: ADME, organism-based; conditions: in vivo
In short: (§1)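 Mice dosed orally by gavage, dose volume set by morning body weight. Serial blood samples (~30 μl) from submandibular or saphenous vein into K2EDTA. Plasma separated by centrifugation at 3000 g, stored at −70 °C, analysed by LC/MS/MS.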

SK-HEP1 [3] = assay: Antitumor activity against human SKHEP1 cells xenografted in NOD/SCID mouse assessed as tumor weight at 30 mg/kg, po administered on day 4 to day 30 post-tumor cell inoculation (reference value: 151 +/- 66 mg); assay type: functional
[4] = Volume of distribution at steady state in mouse at 5 mg/kg, iv; assay type: ADME, organism-based; conditions: in vivo, read-out: Vdss
[5] = Cmax in mouse at 10 mg/kg, po; assay type: ADME, organism-based; set-up: dose 10 mg/kg, route oral; conditions: in vivo; in short: as §1
SK-HEP1 [6] = assay: Antitumor activity against human SKHEP1 cells xenografted in NOD/SCID mouse assessed as tumor weight at 60 mg/kg, po administered on day 4 to day 30 post-tumor cell inoculation (reference value: 151 +/- 66 mg); assay type: functional
[7] = molecular target: T1, C-X-C chemokine receptor type 6 (Mus musculus, UniProt Q9EQ16); assay: Antagonist activity at mouse CXCR6 by DiscoveRx cell based beta-arrestin assay
T1 sequence (Q9EQ16 whole entry): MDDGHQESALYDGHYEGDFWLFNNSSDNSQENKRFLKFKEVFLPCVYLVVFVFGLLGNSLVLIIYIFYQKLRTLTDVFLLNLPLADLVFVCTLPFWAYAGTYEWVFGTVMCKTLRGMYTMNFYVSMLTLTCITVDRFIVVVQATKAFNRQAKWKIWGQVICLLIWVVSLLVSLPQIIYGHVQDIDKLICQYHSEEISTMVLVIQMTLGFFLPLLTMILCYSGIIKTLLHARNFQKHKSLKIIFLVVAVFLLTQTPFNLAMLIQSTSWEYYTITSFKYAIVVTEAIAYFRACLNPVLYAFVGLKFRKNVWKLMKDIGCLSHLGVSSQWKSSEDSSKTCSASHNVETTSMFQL

[8] = Half life in mouse at 5 mg/kg, iv; assay type: ADME, organism-based; conditions: in vivo
[9] = Toxicity in NOD/SCID mouse xenografted with human SKHEP1 cells assessed as animal death at 30 to 60 mg/kg, po administered on day 4 to day 30 post-tumor cell inoculation; assay type: organism-based, SK-HEP1; conditions: in vivo
[10] = molecular target: T2, C-X-C chemokine receptor type 6 (Homo sapiens, UniProt O00574); assay: Inhibition of CXCR6-mediated cell invasion in human SKHEP1 cells after 72 hrs by transwell assay; assay type: cell-based; conditions: SK-HEP1
In short: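 SK-HEP-1 cells, 100k/well in 0.2% FBS, seeded in upper chamber of a chemotaxis plate coated with matrigel (250 μg/ml). CXCL16 (0.6 μg/ml) in lower chamber; compound in both chambers. Kept at 37 °C, 5% CO2 and imaged hourly in IncuCyte. Migration quantified as confluence from phase-contrast images.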
Target sequence in this assay (O00574 whole entry, looked up): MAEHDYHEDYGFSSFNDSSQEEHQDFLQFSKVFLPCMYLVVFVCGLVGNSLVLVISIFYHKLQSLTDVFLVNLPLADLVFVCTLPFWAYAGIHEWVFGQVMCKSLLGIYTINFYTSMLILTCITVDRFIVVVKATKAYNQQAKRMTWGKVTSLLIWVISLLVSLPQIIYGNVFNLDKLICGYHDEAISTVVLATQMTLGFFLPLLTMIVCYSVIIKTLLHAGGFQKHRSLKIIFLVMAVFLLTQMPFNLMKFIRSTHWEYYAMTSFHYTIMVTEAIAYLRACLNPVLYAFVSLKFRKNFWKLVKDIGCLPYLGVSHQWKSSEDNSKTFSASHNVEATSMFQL

[11] = Drug metabolism in mouse liver microsomes incubated up to 1 hr; assay type: ADME, Microsome; conditions: read-out: Drug metabolism
In short: (§2)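 Liver microsomes (1.0 mg/mL) preincubated with compound (1 μM final) for 10 min at 37 °C. Reaction started with NADPH-generating system (NADP+, glucose-6-phosphate, G6PDH, MgCl2) in 100 mM potassium phosphate, pH 7.4. Sampled at 0, 5, 15, 30 and 60 min; percent remaining at 1 hr reported.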

SK-HEP1 [12] = assay: Toxicity in human SKHEP1 cells assessed as effect on cell viability after 72 hrs; assay type: cell-based; conditions: sk-hep1, 72 h
[13] = Toxicity in NOD/SCID mouse xenografted with human SKHEP1 cells assessed as effect on behavior phenotypes at 30 to 60 mg/kg, po administered on day 4 to day 30 post-tumor cell inoculation; assay type: organism-based, SK-HEP1; conditions: in vivo
[14] = Drug metabolism in human liver microsomes incubated up to 1 hr; assay type: ADME, Microsome; conditions: read-out: Drug metabolism; in short: as §2
[15] = Clearance in mouse at 5 mg/kg, iv; assay type: ADME, organism-based; conditions: in vivo
SK-HEP1 [16] = assay: Antitumor activity against human SKHEP1 cells xenografted in NOD/SCID mouse assessed as inhibition of tumor growth at 30 to 60 mg/kg, po administered on day 4 to day 30 post-tumor cell inoculation; assay type: functional, organism-based
[17] = Stability in human plasma; assay type: ADME, cell-free
[18] = molecular target: T2, C-X-C chemokine receptor type 6; assay: Antagonist activity at Prolink-tagged human CXCR6 receptor assessed as inhibition of forskolin-induced cAMP accumulation by DiscoveRx cell based assay relative to control; assay type: functional; set-up: concentration or dose not given beside the values; conditions: concentration not given here
In short: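 CXCR6 β-arrestin cells in OptiMEM with 2% FBS, 500 cells/well, grown overnight; compounds added, then forskolin with 20 nM CXCL16 (stock concentrations) in HBSS/HEPES/BSA with RO-20-1724, 30 min at room temperature. cAMP read by LANCE Ultra TR-FRET after a further 30 min. Hill slope fixed at 1; at least two runs on different days, averaged pIC50 ± SD.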
Target sequence in this assay (O00574 whole entry, looked up): as above

[19] = molecular target: T2, C-X-C chemokine receptor type 6; assay: Antagonist activity at Prolink-tagged human CXCR6 receptor assessed as inhibition of CXCL16-induced beta-arrestin recruitment by DiscoveRx cell based assay relative to control; set-up: concentration or dose not given beside the values; conditions: concentration not given here
In short: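 CXCR6 β-arrestin cells in assay media without G418/hygromycin, 800 cells/well, grown overnight at 37 °C; compounds added acoustically (DMSO ≤0.3%), then 20 nM CXCL16 (final) for 90 min at 37 °C. PathHunter luminescence read. Normalized between CXCL16-alone and no-ligand wells; four-parameter fit with Hill slope fixed at 1; at least two runs on different days, averaged pIC50 ± SD.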
Target sequence in this assay (O00574 whole entry, looked up): as above

[20] = Toxicity in human liver microsomes; set-up: species or system Microsome
[21] = Toxicity in NOD/SCID mouse xenografted with human SKHEP1 cells assessed as animal weight at 30 to 60 mg/kg, po administered on day 4 to day 30 post-tumor cell inoculation; assay type: organism-based, SK-HEP1; conditions: in vivo
[22] = test system: CXCR6 receptor (Prolink-tagged, human); assay: Safety index, ratio of LC50 for toxicity in human liver microsomes to IC50 for Prolink-tagged human CXCR6 receptor; conditions: read-out: Ratio LC50/IC50
[23] = Half life in mouse at 10 mg/kg, po; assay type: ADME, organism-based; conditions: in vivo; in short: as §1
[24] = Ratio of solubility of compound in aqueous buffer at pH 5 to 7.4 to IC50 for Prolink-tagged human CXCR6 receptor by DiscoveRx cell based assay; assay type: physicochemical
[25] = molecular target: T2, C-X-C chemokine receptor type 6; assay: Antagonist activity at Prolink-tagged human CXCR6 receptor assessed as inhibition of CXCL16-induced beta-arrestin recruitment by DiscoveRx cell based assay
Target sequence in this assay (O00574 whole entry): as the sequence (O00574 whole entry, looked up) above

For `COc1cc(C(=O)N[C@@H]2C[C@H]3CCC[C@@H](C2)N3Cc2nc3c(C(F)(F)F)cccc3s2)cc(OC)c1OC`, the Stability [1] was “Stable”, the AUC [2] was 2050 ng·h/mL and the Activity (SK-HEP1 [3]) was 59 mg. The Vd [4] was 3.32 L/kg, the Cmax [5] was 798 ng/mL and the Activity (SK-HEP1 [6]) was 55 mg. For the same molecule, the IC50 [7] was over 40 µM, the half-life [8] was 94.8 min and the Activity [9] was “Non-Toxic”. The inhibition [10] was “Dose-dependent effect”, the metabolised at 1 h [11] was 100% and the Activity (SK-HEP1 [12]) was “Non-Toxic”. For the same molecule, the Activity [13] was “Non-Toxic”, the metabolised at 1 h [14] was 100% and the clearance [15] was 28.4 mL/min/kg. The Activity (SK-HEP1 [16]) was “Active”, the Stability [17] was “Stable” and the inhibition [18] was 98%. The inhibition [19] was 103%, the LC50 [20] was “>= 25 uM” and the Activity [21] was “Non-Toxic”. For the same molecule, the selectivity ratio [22] was over 40, the half-life [23] was 169 min and the Ratio [24] was “>= 10”. The IC50 [25] was 40 nM.
